Where a chain is given by its changes, count along the chain named. Converted amounts (≈) assume the structure as drawn. Blank lines part the entries; values can stand above or below the compound they belong to. The source made the active and inactive calls. No cut-off for these calls is given here.
Key:
[1] = tested on: RAW264.7; experiment: Cytotoxicity against mouse RAW264.7 cells assessed as reduction in cell viability at >10 uM in presence of LPS measured after 24 hrs by WST assay; format: cell-based; conditions: raw264.7, 24 h
[2] = biological target: T1, High mobility group protein B1 (Mus musculus) (UniProt P63158); experiment: Inhibition of HMGB1 translocation from nucleus to cytosol in LPS-stimulated mouse RAW264.7 cells assessed as inhibition of NO release at 10 uM measured after 24 hrs by Griess assay relative to control
T1 sequence (whole entry): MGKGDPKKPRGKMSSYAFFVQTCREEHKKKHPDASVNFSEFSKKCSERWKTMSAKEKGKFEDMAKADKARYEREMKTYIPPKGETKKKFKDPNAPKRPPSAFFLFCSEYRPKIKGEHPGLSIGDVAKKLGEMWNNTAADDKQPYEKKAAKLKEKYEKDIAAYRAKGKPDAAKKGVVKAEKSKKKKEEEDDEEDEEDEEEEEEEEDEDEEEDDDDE
How it was run: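 Raw264.7 cells, seeded 1 day earlier, were moved to serum-free DMEM and exposed to 100 ng/mL LPS with 10 μM compound for 24 h. Supernatant NO was measured with Griess reagent (sulfanilamide/N-(1-naphthyl)ethylenediamine/phosphoric acid) at room temperature, absorbance 548 nm. Inhibition was set against LPS+DMSO wells, blank-corrected, with four control wells. At least three independent experiments.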

[3] = Cytotoxicity against mouse RAW264.7 cells assessed as cell viability at 10 uM in presence of LPS measured after 24 hrs by WST assay relative to control; format: cell-based; conditions: read-out: Activity
How it was run: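 Raw264.7 cells, seeded 1 day earlier, were washed into serum-free DMEM and given 100 ng/mL LPS plus compound (10 μM) for 24 h. After the supernatant was removed, wells were refilled with 10% FBS DMEM and WST reagent was added for 20 min at 37 °C. Absorbance was read at 450 nm, and viability is relative to vehicle. At least three independent experiments.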

[4] = biological target: T2, High mobility group protein B1 (Homo sapiens) (UniProt P09429); experiment: Inhibition of ICM-BP binding to recombinant human HMGB1 assessed as reduction in Cy5-azide incorporation pretreated for 60 mins followed by ICM-BP addition for 20 mins and subsequent UV light irradiation for 5 mins by fluorescence assay
T2 sequence (whole entry): T1 sequence (whole entry) with D189E, E202D
How it was run: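 Purified HMGB1 (1 μg in water) was pretreated with competitor for 60 min, with DMSO held at 0.8% final. ICM-BP (5 μM) was then added for 20 min, followed by 365 nm UV for 5 min on ice. Cy5-azide was attached by click reaction, then samples were run on 12.5% SDS-PAGE and in-gel fluorescence scanned. Competitor was dosed in a graded series.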

[5] = species: Mus musculus; experiment: Inhibition of ERK phosphorylation in LPS-stimulated mouse RAW264.7 cells at 20 uM pretreated followed by LPS-induction by Western blot analysis
How it was run: (§1)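 Raw264.7 cells were pretreated with 20 μM compound, then stimulated with 100 ng/mL LPS, with DMSO as control. Lysates in RIPA buffer with protease and phosphatase inhibitors were normalized by BCA and run on SDS-PAGE/Western blot for phospho-p38, JNK and ERK, with GAPDH as loading control. Detection by ECL, and band intensities were quantified. At least three independent experiments.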

[6] = species: Mus musculus; experiment: Inhibition of NF-kappaB p65 nuclear translocation in LPS-stimulated mouse RAW264.7 cells at 20 uM pretreated followed by LPS-induction by Hoechst 33342/TRITC staining based immunofluorescence microscopic method
How it was run: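 NF-κB p65 immunofluorescence in Raw264.7 cells pretreated with 20 μM compound, then stimulated with 500 ng/mL LPS. Fixation was 4% paraformaldehyde, methanol permeabilization at −20 °C, and BSA blocking. Cells were stained with anti-p65 plus TRITC secondary and Hoechst 33342 nuclear stain, then imaged by deconvolution microscopy. At least three independent experiments.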

[7] = biological target: T1, High mobility group protein B1 (Mus musculus); experiment: Inhibition of HMGB1 translocation from nucleus to cytosol in LPS-stimulated mouse RAW264.7 cells assessed as inhibition of TNF-alpha production at 10 uM measured after 4 hrs by ELISA relative to control
How it was run: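 Raw264.7 cells in serum-free DMEM were treated with 100 ng/mL LPS and 10 μM compound (final). After 4 h, medium was diluted in 1% BSA/PBS and secreted TNF-α was quantified by ELISA against a standard curve of TNF-α protein. Inhibition is relative to control. At least three independent experiments.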

[8] = Stability in mouse liver microsomes assessed as compound remaining preincubated for 5 mins followed by NADPH addition measured after 30 mins LC/MS/MS method; format: ADME, microsome; conditions: read-out: Stability
How it was run: (§2)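 Compounds were incubated with human or mouse liver microsomes in 100 mM potassium phosphate, pH 7.4, at 37 °C for 5 min. NADPH regenerating solution was added, and the reaction was stopped at 30 min with ice-cold acetonitrile containing imipramine internal standard. Percent remaining was measured by LC/MS/MS. Mean ± SD, n = 3.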

[9] = biological target: T1, High mobility group protein B1 (Mus musculus); experiment: Inhibition of HMGB1 nuclear translocation in LPS-stimulated mouse RAW264.7 cells at 20 uM pretreated for 1 hr followed by LPS-induction measured after 2 hrs by Hoechst 33342/TRITC staining based immunofluorescence microscopic method
How it was run: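 Raw264.7 cells on chambered coverglass were pretreated with 20 μM compound for 1 h, then given 500 ng/mL LPS for 2 h. Cells were fixed in 4% paraformaldehyde, permeabilized with methanol at −20 °C, blocked with 2% BSA, and stained with anti-HMGB1 plus TRITC secondary and Hoechst 33342. Imaged by deconvolution fluorescence microscopy. At least three independent experiments.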

[10] = biological target: MAP kinase p38 (Mus musculus) (UniProt P47811+O08911+Q9WUI1+Q9Z1B7); experiment: Inhibition of MAPK p38 phosphorylation at Thr180/Tyr182 resdiues in LPS-stimulated mouse RAW264.7 cells at 20 uM pretreated followed by LPS-induction by Western blot analysis; how it was run: as §1
[11] = tested on: Mus musculus; experiment: Anti-inflammatory activity in C57BL/6(B6) mouse model of CLP-induced sepsis assessed as survival rate at 10 mg/kg, ip administered daily for 21 days starting from 1 hr prior to CLP-induction (reference value: 10 %); format: functional
[12] = biological target: T1, High mobility group protein B1 (Mus musculus); experiment: Inhibition of HMGB1 nuclear translocation in LPS-stimulated mouse RAW264.7 cells assessed as inhibition of IL-6 production at 10 uM pretreated for 1 hr followed by LPS-induction by Western blot analysis
How it was run: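 Raw264.7 cells were pretreated with 10 μM compound for 1 h, then given 100 ng/mL LPS. IL-6 released into the culture medium was detected by Western blot with ECL chemiluminescence, DMSO as control. At least three independent experiments.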

[13] = tested on: Mus musculus; experiment: Anti-inflammatory activity in C57BL/6(B6) mouse model of CLP-induced sepsis assessed as decrease in serum IL-6 level at 10 mg/kg, ip administered daily for 21 days starting from 1 hr prior to CLP-induction by ELISA; format: functional, organism-based
How it was run: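 Serum IL-6 measured by sandwich ELISA. Blood was taken from CLP-induced C57BL/6 mice 24 h after surgery. Plates coated with anti-IL-6 mAb overnight at 4 °C and blocked with 1% BSA/PBS; serum incubated overnight at 4 °C. Detection used biotinylated anti-IL-6 and streptavidin-HRP, TMB development and absorbance at 450 nm. Run in triplicate, three independent repeats.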

[14] = species: Mus musculus; experiment: Inhibition of JNK phosphorylation at Thr183/Tyr185 resdiues in LPS-stimulated mouse RAW264.7 cells at 20 uM pretreated followed by LPS-induction by Western blot analysis; how it was run: as §1
[15] = Equilibrium aqueous solubility of the compound by microsol method; format: physicochemical
How it was run: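 Equilibrium aqueous solubility by the μsol method. Mean ± SD, n = 3.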

[16] = Stability in human liver microsomes assessed as compound remaining preincubated for 5 mins followed by NADPH addition measured after 30 mins LC/MS/MS method; format: ADME, microsome; conditions: read-out: Stability; how it was run: as §2
[17] = tested on: Mus musculus; experiment: Anti-inflammatory activity in C57BL/6(B6) mouse model of CLP-induced sepsis assessed as decrease in serum IL-6 level at 10 mg/kg, ip administered daily for 9 days starting from 1 hr prior to CLP-induction by ELISA; format: functional, organism-based
[18] = tested on: Mus musculus; experiment: Anti-inflammatory activity in C57BL/6(B6) mouse model of CLP-induced sepsis assessed as increase in survival rate at 10 mg/kg, ip administered daily for 9 days starting from 1 hr prior to CLP-induction; format: functional, organism-based
How it was run: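 C57BL/6 mice from a specific pathogen-free facility underwent CLP. The cecum was ligated below the ileocecal valve 5.0 mm from the tip, punctured once with a 20-gauge needle and a little stool extruded, then the abdomen was closed. Mice received 10 mg/kg ip daily for 9 days and survival was followed against vehicle-treated mice.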

- inhibition [2]: 44%
Structure (SMILES): COc1cc2c(cc1OC)C1C(=CCn3c(=O)n(-c4ccccc4)c(=O)n31)C(C)(C)O2 (stereo not drawn)

- inhibition [7]: 46%
- inhibition [9]: Active
- inhibition [2]: 92%
- inhibition [12]: Active
Structure (SMILES): CC1(C)Oc2cc(O)ccc2C2C1=CCn1c(=O)n(-c3ccc4c(c3)OCO4)c(=O)n12 (stereo not drawn)
- viability at 24 h, 10 µM [3]: 121%

- inhibition [2]: 85%
Structure (SMILES): CC1(C)Oc2cc(O)ccc2C2C1=CCn1c(=O)n(-c3ccc(C(F)(F)F)cc3)c(=O)n12 (stereo not drawn)
- Activity [1]: Toxic
- viability at 24 h, 10 µM [3]: 106%

- inhibition [2]: 47%
Structure (SMILES): CCCN1CCC2(CC1)Oc1cc(O)ccc1C1C2=CCn2c(=O)n(-c3ccccc3)c(=O)n21 (stereo not drawn)

- inhibition [2]: 79%
Structure (SMILES): CC1(C)Oc2cc(F)ccc2C2C1=CCn1c(=O)n(-c3ccccc3)c(=O)n12 (stereo not drawn)

- inhibition [2]: 83%
Structure (SMILES): CC1(C)Oc2ccccc2C2C1=CCn1c(=O)n(-c3ccccc3)c(=O)n12 (stereo not drawn)

- inhibition [2]: 66%
Structure (SMILES): COc1ccccc1-n1c(=O)n2n(c1=O)C1C(=CC2)C(C)(C)Oc2cc(O)ccc21 (stereo not drawn)
- viability at 24 h, 10 µM [3]: 115%

The next lines start with the compound.

Structure (SMILES): CCCCc1ccc(-n2c(=O)n3n(c2=O)C2C(=CC3)C(C)(C)Oc3cc(O)ccc32)cc1 (stereo not drawn)
- Activity [1]: Toxic
- inhibition [2]: 99%
- viability at 24 h, 10 µM [3]: 50%

Structure (SMILES): CC(=O)c1ccc(-n2c(=O)n3n(c2=O)C2C(=CC3)C(C)(C)Oc3cc(O)ccc32)cc1 (stereo not drawn)
- inhibition [4]: Dose-dependent effect
- inhibition [5]: Active
- inhibition [6]: Active
- inhibition [7]: 68%
- remaining at 0.5 h [8]: 2.46%
- inhibition [9]: Active
- inhibition [2]: 93%
- inhibition [10]: Active
- survival at 10 mg/kg [11]: 74%
- inhibition [12]: Active
- Activity [13]: Active
- inhibition [14]: Active
- solubility thermodynamic [15]: 162 µg/mL (≈ 387 µM)
- viability at 24 h, 10 µM [3]: 111%
- remaining at 0.5 h [16]: 30.2%

Structure (SMILES): CC1(C)Oc2cc(O)ccc2C2C1=CCn1c(=O)n(-c3ccccc3)c(=O)n12 (stereo not drawn)
- inhibition [4]: Dose-dependent effect
- inhibition [5]: Active
- inhibition [6]: Active
- inhibition [7]: 43%
- Activity [17]: Active
- remaining at 0.5 h [8]: 0.41%
- inhibition [9]: Active
- inhibition [2]: 87%
- inhibition [10]: Active
- survival at 10 mg/kg [11]: 45%
- inhibition [12]: Active
- Activity [13]: Active
- inhibition [14]: Active
- Activity [18]: Active
- solubility thermodynamic [15]: 23.5 µg/mL (≈ 62.3 µM)
- viability at 24 h, 10 µM [3]: 105%
- remaining at 0.5 h [16]: 0.82%

Structure (SMILES): COc1cccc(-n2c(=O)n3n(c2=O)C2C(=CC3)C(C)(C)Oc3cc(O)ccc32)c1 (stereo not drawn)
- inhibition [7]: 38%
- inhibition [2]: 96%
- viability at 24 h, 10 µM [3]: 118%

Structure (SMILES): CC1(C)Oc2cc(O)ccc2C2C1CCn1c(=O)n(-c3ccccc3)c(=O)n12 (stereo not drawn)
- inhibition [2]: inactive

Reference: ChEMBL document CHEMBL4041534, “Treatment of Sepsis Pathogenesis with High Mobility Group Box Protein 1-Regulating Anti-inflammatory Agents” (J Med Chem, 2017)
